Reference: ChEMBL document CHEMBL4190353, “Synthesis, structure-activity relationships and preliminary mechanism of action of novel water-soluble 4-quinolone-3-carboxamides as antiproliferative agents” (Eur J Med Chem, 2017)
Activity calls are given as the source filed them. The rule behind the calls is not given here.

Columns and labels:
[1] = Solubility in water; type: physicochemical
HCT-116 [2] = assay: Induction of apoptosis in human HCT116 cells assessed as necrotic cells level at 2 uM incubated for 24 hrs by Annexin V-FITC/PI staining based cytometry (reference value: 1.6%); type: functional
HCT-116 [3] = assay: Cytotoxicity against p53-/- human HCT116 cells assessed as reduction in cell viability incubated for 24 hrs by CCK8 assay; type: functional, cell-based
How it was run: (§1)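 Cells were seeded at 3×10^4 per well, grown 24 h, then exposed to increasing concentrations for 24 h. CCK-8 reagent was added for 1 h at 37 °C and absorbance was read at 450 nm. Cells were kept in McCoy's 5A with 10% FBS, and n=3.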

HCT-116 [4] = assay: Induction of apoptosis in Bax-/- human HCT116 cells assessed as viable cells level at 4 uM incubated for 48 hrs by Annexin V-FITC/PI staining based cytometry (reference value: 95.2%); type: functional
How it was run: (§2)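 Cells were plated at 5×10^5 per well and treated once 80% confluent. After trypsinisation and two washes in ice-cold PBS (pH 7.4), cells were stained with Annexin V-FITC and PI for 15 min at room temperature in the dark. Analysis was by flow cytometry. The legend gives vehicle or 4 µM for the p53-/- and Bax-/- lines.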

HCT-116 [5] = assay: Induction of apoptosis in Bax-/- human HCT116 cells assessed as necrotic cells level incubated for 48 hrs by Annexin V-FITC/PI staining based cytometry (reference value: 0.2%); type: functional; how it was run: as §2
HCT-116 [6] = assay: Induction of apoptosis in human HCT116 cells assessed as viable cells level at 4 uM incubated for 24 hrs by Annexin V-FITC/PI staining based cytometry (reference value: 96.6%); type: functional
HCT-116 [7] = assay: Induction of apoptosis in human HCT116 cells assessed as increase in cleaved PARP level at 4 to 8 uM incubated for 24 hrs by Western blot method; type: functional, cell-based
How it was run: (§3)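 Lysates were made in SDS buffer (2% SDS, 50 mM Tris-HCl pH 6.8) and quantified by BCA. Equal protein was run on 10% SDS-PAGE and transferred to PVDF. Membranes were blocked in 5% milk, probed overnight at 4 °C for cleaved PARP (1:1000) with GAPDH (1:5000), and detected with HRP secondary antibody and ECL.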

HCT-116 [8] = assay: Induction of apoptosis in Bax-/- human HCT116 cells assessed as late apoptotic cells level pre-incubated with 20 uM pan-caspase inhibitor Z-VAD-FMK for 5 hrs followed by compound addition and further incubated for 48 hrs by Annexin V-FITC/PI staining based cytometry (reference value: 0.1%); type: functional; design: scale not given: the % may be the effect or the level left
HCT-116 [9] = assay: Induction of apoptosis in human HCT116 cells assessed as viable cells level at 2 uM incubated for 24 hrs by Annexin V-FITC/PI staining based cytometry (reference value: 96.6%); type: functional
PC-3 = assay: Cytotoxicity against human PC3 cells assessed as reduction in cell viability incubated for 24 hrs by MTT assay; type: functional, cell-based; details: PC-3, 24 h
How it was run: (§4)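 Cells were kept in McCoy's 5A with 10% fetal bovine serum, streptomycin and 100 units·mL⁻¹ penicillin at 37 °C under 5% CO₂/95% air. Viability was read by MTT optical density. IC50 is the concentration that lowers optical density by 50% relative to untreated cells. Values are means with SD of at least three independent determinations.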

HCT-116 [10] = assay: Induction of apoptosis in human HCT116 cells assessed as G1 phase cells level at 4 uM incubated for 24 hrs by […]PI staining based cytometry (reference value: 65.2%); type: functional
How it was run: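 Cells were treated for 24 h, then fixed in 75% ethanol at -20 °C overnight. RNA was digested with 0.2 mg/mL RNase A for 30 min at 37 °C. Cells were stained with 50 µg/mL PI for 30 min in the dark, and DNA content was read by flow cytometry.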

HCT-116 [11] = assay: Cytotoxicity in human HCT116 cells assessed as reduction in cell viability pre-treated with 7.5 mM GSH followed by 16 to 32 uM compound addition and further incubated for 24 hrs by CCK8 assay; type: functional, cell-based
How it was run: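 HCT116 cells were pretreated with H2O, 7.5 mM L-NAC or 7.5 mM GSH, then exposed to 4, 16 or 32 µM for 24 h. Viability was read by CCK-8, with 1 h reagent incubation at 37 °C and absorbance at 450 nm. n=3.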

HCT-116 [12] = assay: Cytotoxicity against human HCT116 cells assessed as reduction in cell viability incubated for 24 hrs by CCK8 assay; type: functional, cell-based; how it was run: as §1
HCT-116 [13] = assay: Induction of apoptosis in human HCT116 cells assessed as viable cells level pre-incubated with 20 uM pan-caspase inhibitor Z-VAD-FMK for 5 hrs followed by compound addition and further incubated for 48 hrs by Annexin V-FITC/PI staining based cytometry (reference value: 98.7%); type: functional
HCT-116 [14] = assay: Induction of apoptosis in human HCT116 cells assessed as late apoptotic cells level pre-incubated with 20 uM pan-caspase inhibitor Z-VAD-FMK for 5 hrs followed by compound addition and further incubated for 48 hrs by Annexin V-FITC/PI staining based cytometry (reference value: 0.0%); type: functional; design: scale not given: the % may be the effect or the level left
HCT-116 [15] = assay: Induction of apoptosis in human HCT116 cells assessed as increase in cleaved PARP level at 4 uM incubated for 24 hrs by Western blot method; type: functional, cell-based; how it was run: as §3
HCT-116 [16] = assay: Induction of apoptosis in human HCT116 cells assessed as early apoptotic cells level pre-incubated with 20 uM pan-caspase inhibitor Z-VAD-FMK for 5 hrs followed by compound addition and further incubated for 48 hrs by Annexin V-FITC/PI staining based cytometry (reference value: 1.1%); type: functional; design: scale not given: the % may be the effect or the level left
HCT-116 [17] = assay: […] of ROS generation in human HCT116 cells pre-treated with 7.5 mM GSH for […] followed by 8 uM compound addition and further incubated for 24 hrs by H2DCFDA dye based flow cytometry; type: functional, cell-based
How it was run: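 HCT116 cells pre-treated 5 h with H2O, 7.5 mM L-NAC or 7.5 mM GSH, then exposed to compound for 24 h. Cells collected, washed twice in PBS, and resuspended in serum-free McCoy's 5A with 10 nM H2DCFDA for 20 min at 37 °C in the dark. After two PBS washes, relative ROS measured by flow cytometry.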

HCT-116 [18] = assay: Induction of apoptosis in human HCT116 cells assessed as late apoptotic cells level incubated for 48 hrs by Annexin V-FITC/PI staining based cytometry (reference value: 0.0%); type: functional
HCT-116 [19] = assay: Induction of apoptosis in human HCT116 cells assessed as early apoptotic cells level at 4 uM incubated for 24 hrs by Annexin V-FITC/PI staining based cytometry (reference value: 1.3%); type: functional
HCT-116 [20] = assay: Induction of apoptosis in Bax-/- human HCT116 cells assessed as necrotic cells level pre-incubated with 20 uM pan-caspase inhibitor Z-VAD-FMK for 5 hrs followed by compound addition and further incubated for 48 hrs by Annexin V-FITC/PI staining based cytometry (reference value: 0.2%); type: functional; design: scale not given: the % may be the effect or the level left
HEp-2 = assay: Cytotoxicity against human Hep2 cells assessed as reduction in cell viability incubated for 24 hrs by MTT assay; type: functional, cell-based; details: HEp-2, 24 h; how it was run: as §4
HCT-116 [21] = assay: Induction of apoptosis in p53-/- human HCT116 cells assessed as early apoptotic cells level at 4 uM incubated for 48 hrs by Annexin V-FITC/PI staining based cytometry (reference value: 2.9%); type: functional; how it was run: as §2

CCN(CC)CCCNC(=O)c1cn(CCCc2ccccc2)c2cc(Cl)ccc2c1=O.Cl
solubility [1]: > 10000 µg/mL
Activity (HCT-116 [2]): 1%
Activity (HCT-116 [3]): Dose-dependent effect
Activity (HCT-116 [4]): 71.5%
Activity (HCT-116 [5]): 0.2%
Activity (HCT-116 [6]): 52.7%
Activity (HCT-116 [7]): Active
Activity (HCT-116 [8]): 0.9%
Activity (HCT-116 [9]): 79.3%
IC50 (PC-3): 6.41 µM
Activity (HCT-116 [10]): 42.4%
Activity (HCT-116 [11]): inactive
growth inhibition (GI) (HCT-116 [12]): Dose-dependent effect
IC50 (HCT-116 [12]; HCT-116, 24 h): 5.79 µM
Activity (HCT-116 [13]): 80.4%
Activity (HCT-116 [14]): 2%
Activity (HCT-116 [15]): Active
Activity (HCT-116 [16]): 14.2%
inhibition (HCT-116 [17]): inactive
Activity (HCT-116 [18]): 3.2%
Activity (HCT-116 [19]): 38.2%
Activity (HCT-116 [20]): 1.2%
IC50 (HEp-2): 3.53 µM
Activity (HCT-116 [21]): 24.8%
